Measurements collected from several papers.
Protocols differ between the studies behind these lines.
MAP2K6: Dual specificity mitogen-activated protein kinase kinase 6 (MAP2K6, Homo sapiens, UniProt P52564)

SMILES	target	test	setting	measurement	value
N#CCCc1ccc2c(c1)-c1[nH]c3ccc([N+](=O)[O-])cc3c1CC(=O)N2	MAP2K6	cell-free assay	0.5 µM	remaining signal	97.2%
CCCS(=O)(=O)Nc1ccc(F)c(C(=O)c2c[nH]c3ncc(-c4ccc(Cl)cc4)cc23)c1F	MAP2K6	enzyme activity, inhibitor	1 µM	inhibition	< 10%
CC[C@H](CO)Nc1nc(NCc2ccccc2)c2ncn(C(C)C)c2n1	MAP2K6	cell-free assay	0.5 µM	remaining signal	98.2%
COc1cc2ncnc(Nc3ccc(Oc4ccccc4)c(C)c3C)c2cc1OC	MAP2K6	enzyme activity, inhibitor	1 µM	inhibition	2%
Cn1c2c(c3ccccc31)C(C#N)C(C)(C)NC2=O (stereo not shown)	MAP2K6	thermal stability, DSF	10 µM	ΔTm	0 °C
CN(C)c1ncnc(-c2ccc3nc(Nc4cc(CN5CCN(C(=O)CC(F)(F)F)CC5)ccn4)[nH]c3c2)c1Cl	MAP2K6	cell-free assay, competition with immobilised ligand	1 µM	remaining binding	92%
Cn1c2c(c3ccc(Cl)c(Cl)c31)C(C#N)C1(CCNCC1)NC2=O (racemic)	MAP2K6	thermal stability, DSF	10 µM	ΔTm	0.3 °C
O=C(Nc1cnc(Oc2ccc(F)cc2)nc1)N1CCc2ncccc2[C@@H]1c1ccc(F)cc1	MAP2K6	cell-free assay, competition with immobilised ligand	1 µM	remaining binding	77%
O=C(Nc1cnn(-c2csc(C(=O)NC3COC3)c2)c1)Nc1c(F)cccc1Cl	MAP2K6	enzyme activity, inhibitor	5 µM	remaining activity	94.4%
COc1cc2ncnc(Nc3ccc(F)c(Cl)c3)c2cc1OCCCN1CCOCC1	MAP2K6	cell-free assay	0.5 µM	remaining signal	90.1%
Nc1ncnc2occ(-c3ccc(NC(=O)Nc4cc(C(F)(F)F)ccc4F)cc3)c12	MAP2K6	cell-free assay, inhibitor	20 µM	remaining signal	58%
CNCc1ccc(-c2cc(-c3nc(-c4ccc(S(=O)(=O)C(C)C)cc4)cnc3N)on2)cc1	MAP2K6	enzyme activity, inhibitor	2 µM	inhibition	28%
Cc1sc(C(=O)NC2COC2)cc1-n1cc(NC(=O)Nc2c(F)cccc2Cl)cn1	MAP2K6	enzyme activity, inhibitor	10 µM	remaining activity	86.4%
CNC(=O)c1cc(Oc2ccc(NC(=O)Nc3ccc(Cl)c(C(F)(F)F)c3)cc2)ccn1	MAP2K6	enzyme activity, inhibitor	0.3 µM	inhibition	-1%
Cc1cc(-n2nc(Cc3cc(F)cc(C(F)(F)F)c3)nc2C)ccc1C(N)=O	MAP2K6	cell-free assay, competition with immobilised ligand	1 µM	remaining binding	83%
CCN(CC)CCNC(=O)c1c(C)[nH]c(/C=C2\C(=O)Nc3ccc(F)cc32)c1C	MAP2K6	cell-free assay	0.5 µM	remaining signal	75.9%
CN(C)C1CCN(CC#Cc2nn(C3CCCC3)c3nc(NCc4ccccc4)ncc23)C1 (stereo not shown)	MAP2K6	enzyme activity, inhibitor, FRET	1 µM	inhibition	6%

SMILES	target	test	setting	measurement	value
Cc1ccc(C(=O)NCc2ccsc2)cc1C#Cc1cn(C(C)C)c2ncnc(N)c12	MAP2K6	enzyme activity, inhibitor	1 µM	activity vs control	86%
Cn1c2c(Cl)c(Cl)ccc2c2cn[nH]c(=O)c21	MAP2K6	thermal stability, DSF	10 µM	ΔTm	0.1 °C
CO[C@@H](C)c1c(Nc2ccc([C@H](N(C)C(=O)C3CCS(=O)(=O)CC3)C(F)(F)F)cc2)cnc2cc(Cl)nn12	MAP2K6	cell-free assay, competition with immobilised ligand	1 µM	remaining binding	91%
O=C1NC(=O)c2cc(Nc3ccc(F)cc3)c(Nc3ccc(F)cc3)cc21	MAP2K6	cell-free assay	0.5 µM	remaining signal	110%
Cc1cc(NC(=O)c2cccc3cc(-c4cccc5[nH]nc(N)c45)ccc23)ccc1F	MAP2K6	enzyme activity, inhibitor	0.1 µM	activity vs control	89%
CCN1CCC2(CC1)NC(=O)c1c(c3ccc(Cl)c(Cl)c3n1C)C2C#N (racemic)	MAP2K6	thermal stability, DSF	10 µM	ΔTm	0 °C
CC(C)(C)c1nc2c(s1)c1nc(N)ncc1c1ccc(NS(=O)(=O)c3c(F)cccc3F)c(F)c12	Dual specificity mitogen-activated protein kinase kinase 6 (MAP2K6, Homo sapiens, UniProt P52564, S207D/T211D)	enzyme activity, inhibitor, radiometric	1 µM	remaining activity	70%
Cc1ccc(Nc2nccc(N(C)c3ccc4c(C)n(C)nc4c3)n2)cc1S(N)(=O)=O	MAP2K6	enzyme activity, inhibitor	10 µM	inhibition	90%
CC(C)(O)c1cncc(-c2nc3ccc(F)cc3n2C2CC2)c1	MAP2K6	cell-free assay, competition with immobilised ligand	1 µM	remaining binding	100%
CCCOc1ccc(OC)c(F)c1C(=O)c1ccc(C(=O)N[C@@H]2CNC[C@H]2NC(=O)c2ccc3[nH]ncc3c2)cc1	MAP2K6	enzyme activity, inhibitor	10 µM	remaining activity	103%
CN(C)C(=O)Cn1cc(-c2nc(C3(c4ccc(-c5cnc(N)nc5)cc4)CC3)no2)cn1	MAP2K6	cell-free assay, competition with immobilised ligand	1 µM	remaining binding	100%
Cn1c2c(Cl)c(Cl)ccc2c2cc[nH]c(=O)c21	MAP2K6	thermal stability, DSF	10 µM	ΔTm	0.2 °C
COc1cc(Cl)c(C(=O)N[C@@H](CN[C@H]2CC[C@@H](N)CC2)Cc2ccc(C#N)cc2)cc1-c1ccc(CN[C@H](C)c2ccc(C)cc2)o1	MAP2K6	enzyme activity, inhibitor	1 µM	remaining activity	88%
CN(C)C(=O)Cn1cc(-c2nc([C@@](C)(c3ccc(-c4cnc(N)nc4)cc3)C3CC3)no2)cn1	MAP2K6	cell-free assay, competition with immobilised ligand	1 µM	remaining binding	100%
Oc1cccc(-c2nc(N3CCOCC3)c3oc4ncccc4c3n2)c1	MAP2K6	enzyme activity, inhibitor	10 µM	remaining activity	107%
CNCc1ccccc1-c1csc([C@@H](C)Nc2nc(C)nc3cc(OC)c(OC)cc23)c1	MAP2K6	cell-free assay, competition with immobilised ligand	1 µM	remaining binding	86%
COc1cc(Nc2cnc(C#N)c(O[C@H](C)CN(C)C)n2)ncc1-c1cnn(C)c1	MAP2K6	enzyme activity, inhibitor, radiometric	10 µM	remaining activity	91%
